Data reported in ChEMBL document CHEMBL1153828, “Structures of the tyrosine kinase domain of fibroblast growth factor receptor in complex with inhibitors” (Science, 1997).
Calls of active or inactive are those of the source. The rule behind the calls is not given here.

Columns and labels:
[1] = molecular target: Fibroblast growth factor receptor 1 (Mus musculus, UniProt P16092); test: Inhibition of acidic FGF-stimulated FGFR1 tyrosine autophosphorylation in mouse NIH/3T3 cells by immunoblotting; format: cell-based, NIH3T3
Chain of Fibroblast growth factor receptor 1 (Mus musculus, UniProt P16092) (P16092 whole entry): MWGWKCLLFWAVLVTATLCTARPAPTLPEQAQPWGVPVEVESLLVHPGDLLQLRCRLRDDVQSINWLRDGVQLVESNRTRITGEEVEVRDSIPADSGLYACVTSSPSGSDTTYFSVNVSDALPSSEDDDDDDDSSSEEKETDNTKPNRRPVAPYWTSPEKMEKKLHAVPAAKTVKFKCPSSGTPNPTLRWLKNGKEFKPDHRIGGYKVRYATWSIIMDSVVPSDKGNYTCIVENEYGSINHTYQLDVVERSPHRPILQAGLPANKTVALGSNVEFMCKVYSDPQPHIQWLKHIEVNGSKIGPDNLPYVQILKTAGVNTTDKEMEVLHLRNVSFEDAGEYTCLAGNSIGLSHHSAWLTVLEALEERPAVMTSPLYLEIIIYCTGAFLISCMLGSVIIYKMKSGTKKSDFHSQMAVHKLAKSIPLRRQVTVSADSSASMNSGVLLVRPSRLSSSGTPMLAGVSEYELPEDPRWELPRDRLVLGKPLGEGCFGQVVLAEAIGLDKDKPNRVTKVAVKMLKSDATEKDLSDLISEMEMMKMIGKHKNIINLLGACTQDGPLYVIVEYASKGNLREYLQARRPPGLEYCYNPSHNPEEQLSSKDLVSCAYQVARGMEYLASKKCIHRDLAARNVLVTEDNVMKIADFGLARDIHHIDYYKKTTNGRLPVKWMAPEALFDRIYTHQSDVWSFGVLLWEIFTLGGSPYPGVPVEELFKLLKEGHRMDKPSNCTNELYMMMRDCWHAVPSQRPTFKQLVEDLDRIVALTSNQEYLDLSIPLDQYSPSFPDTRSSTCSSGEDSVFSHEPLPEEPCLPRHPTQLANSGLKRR

[2] = molecular target: Epidermal growth factor receptor (Mus musculus) (UniProt Q01279); test: Inhibition of EGFR phosphorylation in mouse NIH/3T3 cells at 200 uM; format: cell-based; details: NIH3T3
Chain of Epidermal growth factor receptor (Mus musculus) (Q01279 whole entry): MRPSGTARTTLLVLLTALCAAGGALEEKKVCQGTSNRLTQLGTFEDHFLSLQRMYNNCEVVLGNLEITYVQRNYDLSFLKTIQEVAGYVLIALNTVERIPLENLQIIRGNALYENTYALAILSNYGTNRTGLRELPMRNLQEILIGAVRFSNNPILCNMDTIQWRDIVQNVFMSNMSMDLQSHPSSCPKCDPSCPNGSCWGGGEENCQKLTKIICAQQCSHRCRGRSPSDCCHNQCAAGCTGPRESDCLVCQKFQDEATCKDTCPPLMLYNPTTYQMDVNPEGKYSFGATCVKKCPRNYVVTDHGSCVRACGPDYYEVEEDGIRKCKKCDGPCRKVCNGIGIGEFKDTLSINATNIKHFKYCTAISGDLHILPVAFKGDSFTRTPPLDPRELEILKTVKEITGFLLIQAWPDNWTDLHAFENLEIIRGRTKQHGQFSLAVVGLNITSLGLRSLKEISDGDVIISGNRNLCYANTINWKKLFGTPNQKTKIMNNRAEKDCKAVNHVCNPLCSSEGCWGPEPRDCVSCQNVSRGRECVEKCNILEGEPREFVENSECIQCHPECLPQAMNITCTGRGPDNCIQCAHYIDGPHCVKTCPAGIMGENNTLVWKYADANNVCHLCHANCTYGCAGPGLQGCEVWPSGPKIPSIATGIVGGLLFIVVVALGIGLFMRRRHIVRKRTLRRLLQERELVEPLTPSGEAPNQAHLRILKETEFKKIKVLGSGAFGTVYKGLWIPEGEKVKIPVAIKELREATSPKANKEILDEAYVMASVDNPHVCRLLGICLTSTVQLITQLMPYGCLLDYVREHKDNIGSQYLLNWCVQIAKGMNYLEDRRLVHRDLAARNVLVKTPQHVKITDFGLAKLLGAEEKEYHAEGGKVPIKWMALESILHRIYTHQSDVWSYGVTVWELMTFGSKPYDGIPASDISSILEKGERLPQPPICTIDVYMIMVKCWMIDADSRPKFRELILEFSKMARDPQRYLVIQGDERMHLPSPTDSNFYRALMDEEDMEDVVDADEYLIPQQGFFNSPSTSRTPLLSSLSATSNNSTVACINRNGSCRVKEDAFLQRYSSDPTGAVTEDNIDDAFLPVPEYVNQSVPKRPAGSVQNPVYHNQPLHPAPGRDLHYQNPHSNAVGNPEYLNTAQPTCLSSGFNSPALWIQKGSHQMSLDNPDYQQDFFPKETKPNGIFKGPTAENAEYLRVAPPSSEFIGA

[3] = molecular target: T1, Platelet-derived growth factor receptor (Mus musculus) (UniProt P05622+P26618); test: Inhibition of PDGFR in mouse NIH/3T3 cells assessed as PDGF-stimulated Erk2 activation by immunoblotting; format: cell-based; details: NIH3T3
[4] = molecular target: Epidermal growth factor receptor (Mus musculus) (UniProt Q01279); test: Inhibition of EGFR in mouse HER14 cells assessed as inhibition of EGF-stimulated ERK2 activation by immunoblotting; format: cell-based
[5] = molecular target: Epidermal growth factor receptor (Mus musculus) (UniProt Q01279); test: Inhibition of EGF-stimulated EGFR phosphorylation in mouse HER14 cells by immunoblotting; format: cell-based
How it was run: (§1)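 Cells were preincubated with a range of inhibitor concentrations for 5 min at 37°C, then stimulated for 5 min at 37°C (unstimulated controls kept): PDGF 40 ng/ml for PDGFR, insulin 1 μg/ml for insulin receptor, EGF 100 ng/ml for EGFR. Lysates were immunoprecipitated with receptor-specific antibodies, run on SDS-PAGE and immunoblotted with anti-phosphotyrosine.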

[6] = molecular target: T1, Platelet-derived growth factor receptor (Mus musculus); test: Inhibition of PDGFR in mouse NIH/3T3 cells assessed as inhibition of PDGF-stimulated tyrosine autophosphorylation by immunoblotting; format: cell-based; details: NIH3T3; how it was run: as §1
[7] = molecular target: Insulin receptor (Mus musculus) (UniProt P15208); test: Inhibition of insulin receptor in mouse NIHIR cells assessed as inhibition of insulin-stimulated IRS1 phosphorylation; format: cell-based
Chain of Insulin receptor (Mus musculus) (P15208 28-748 limits assumed): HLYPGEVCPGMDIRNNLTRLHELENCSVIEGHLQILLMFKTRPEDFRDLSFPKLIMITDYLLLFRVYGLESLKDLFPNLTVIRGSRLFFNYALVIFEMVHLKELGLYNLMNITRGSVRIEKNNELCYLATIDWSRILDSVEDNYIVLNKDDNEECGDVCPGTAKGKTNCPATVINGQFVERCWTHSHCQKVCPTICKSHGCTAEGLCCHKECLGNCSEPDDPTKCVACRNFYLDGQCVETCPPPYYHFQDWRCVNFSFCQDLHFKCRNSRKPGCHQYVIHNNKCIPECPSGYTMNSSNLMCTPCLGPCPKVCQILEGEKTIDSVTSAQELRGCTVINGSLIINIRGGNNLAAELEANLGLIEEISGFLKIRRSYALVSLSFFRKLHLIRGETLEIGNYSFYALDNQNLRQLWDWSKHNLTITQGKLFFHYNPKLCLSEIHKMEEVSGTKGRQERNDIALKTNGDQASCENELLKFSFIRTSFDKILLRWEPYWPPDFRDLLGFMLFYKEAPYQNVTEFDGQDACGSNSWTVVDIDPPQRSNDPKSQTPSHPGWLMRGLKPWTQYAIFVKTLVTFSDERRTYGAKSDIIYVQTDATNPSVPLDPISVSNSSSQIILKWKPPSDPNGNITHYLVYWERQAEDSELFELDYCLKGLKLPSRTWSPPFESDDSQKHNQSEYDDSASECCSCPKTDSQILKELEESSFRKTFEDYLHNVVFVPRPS
Chain of Insulin receptor (Mus musculus) (P15208 753-1372 limits assumed): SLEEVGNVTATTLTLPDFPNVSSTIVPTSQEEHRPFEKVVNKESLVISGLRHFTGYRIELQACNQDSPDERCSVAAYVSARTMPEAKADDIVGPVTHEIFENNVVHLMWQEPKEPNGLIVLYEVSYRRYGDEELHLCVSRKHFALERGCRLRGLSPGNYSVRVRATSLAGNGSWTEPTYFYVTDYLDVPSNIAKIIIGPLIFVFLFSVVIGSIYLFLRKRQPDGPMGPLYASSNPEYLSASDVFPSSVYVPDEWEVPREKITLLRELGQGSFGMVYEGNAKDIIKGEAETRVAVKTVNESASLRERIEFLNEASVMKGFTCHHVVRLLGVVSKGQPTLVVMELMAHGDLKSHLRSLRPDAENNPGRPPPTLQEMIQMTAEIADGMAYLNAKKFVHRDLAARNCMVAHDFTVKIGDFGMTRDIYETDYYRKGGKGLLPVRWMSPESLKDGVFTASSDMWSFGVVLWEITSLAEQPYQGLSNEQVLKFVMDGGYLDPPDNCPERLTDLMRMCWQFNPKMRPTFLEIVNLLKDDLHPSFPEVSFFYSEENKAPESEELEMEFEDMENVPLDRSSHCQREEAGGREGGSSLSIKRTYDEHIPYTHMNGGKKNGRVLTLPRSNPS
How it was run: (§2)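 Cells were preincubated with a range of inhibitor concentrations for 5 min at 37°C, then stimulated for 5 min at 37°C: PDGF 40 ng/ml, insulin 1 μg/ml or EGF 100 ng/ml. Whole-lysate portions went directly to SDS-PAGE and anti-phosphotyrosine immunoblotting, and substrate phosphoproteins were located by position.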

[8] = molecular target: T1, Platelet-derived growth factor receptor (Mus musculus); test: Inhibition of PDGFR in mouse NIH/3T3 cells assessed as inhibition of PDGF-stimulated phospholipase C gamma phosphorylation by immunoblotting; format: cell-based; details: NIH3T3; how it was run: as §2
[9] = system: NIH3T3; test: Growth inhibition of mouse NIH/3T3 cells assessed as inhibition of acidic FGF-stimulated [3H]thymidine incorporation; format: functional, cell-based
How it was run: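 NIH 3T3 cells, untreated or pretreated with inhibitor at 50 μM, were stimulated with aFGF and then labeled with [3H]thymidine. Thymidine incorporation was measured after 24 hours.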

[10] = molecular target: Fibroblast growth factor receptor 1 (Homo sapiens, UniProt P11362); test: Inhibition of FGFR1K autophosphorylation activity assessed as [32P] incorporation
Chain of Fibroblast growth factor receptor 1 (Homo sapiens, UniProt P11362) (P11362 whole entry): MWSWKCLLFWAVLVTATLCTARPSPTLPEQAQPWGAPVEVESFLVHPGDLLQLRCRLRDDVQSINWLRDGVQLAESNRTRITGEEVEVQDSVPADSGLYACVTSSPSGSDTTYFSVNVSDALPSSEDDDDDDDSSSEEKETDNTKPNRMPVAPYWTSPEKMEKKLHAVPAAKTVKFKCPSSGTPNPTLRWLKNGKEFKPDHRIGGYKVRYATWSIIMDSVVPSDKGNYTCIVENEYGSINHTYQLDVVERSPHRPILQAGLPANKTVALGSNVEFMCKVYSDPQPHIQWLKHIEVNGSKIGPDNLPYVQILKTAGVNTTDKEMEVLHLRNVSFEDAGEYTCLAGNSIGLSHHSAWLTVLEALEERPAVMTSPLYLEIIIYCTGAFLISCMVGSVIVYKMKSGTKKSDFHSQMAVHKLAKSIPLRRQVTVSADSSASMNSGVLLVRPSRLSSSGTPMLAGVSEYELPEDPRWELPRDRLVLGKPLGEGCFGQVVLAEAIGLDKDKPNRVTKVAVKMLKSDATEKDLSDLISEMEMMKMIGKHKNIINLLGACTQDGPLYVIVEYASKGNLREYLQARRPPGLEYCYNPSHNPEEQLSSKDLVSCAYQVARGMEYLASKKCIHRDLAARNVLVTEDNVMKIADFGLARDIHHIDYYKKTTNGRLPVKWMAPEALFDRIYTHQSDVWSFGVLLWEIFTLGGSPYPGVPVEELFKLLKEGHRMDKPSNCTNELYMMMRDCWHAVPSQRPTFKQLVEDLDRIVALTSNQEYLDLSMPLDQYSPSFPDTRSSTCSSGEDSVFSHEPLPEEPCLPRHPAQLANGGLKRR

[11] = molecular target: Epidermal growth factor receptor (Mus musculus) (UniProt Q01279); test: Inhibition of EGFR in mouse HER14 cells assessed as inhibition of EGF-stimulated Shc phosphorylation by immunoblotting; format: cell-based; how it was run: as §2
[12] = molecular target: Insulin receptor (Mus musculus) (UniProt P15208); test: Inhibition of insulin-stimulated insulin receptor beta subunit autophosphorylation in mouse NIHIR cells; format: cell-based; how it was run: as §1
[13] = molecular target: Insulin receptor (Mus musculus) (UniProt P15208); test: Inhibition of insulin receptor tyrosine phosphorylation in mouse NIH3T3 cells; format: cell-based; how it was run: as §1
[14] = molecular target: T1, Platelet-derived growth factor receptor (Mus musculus); test: Inhibition of PDGFR tyrosine phosphorylation in mouse NIH3T3 cells; format: cell-based; how it was run: as §1

In the case of `Cc1c[nH]c(/C=C2\C(=O)Nc3ccccc32)c1CCC(=O)O`, the IC50 [1] is reported as 10 µM, the Activity [2] is reported as “inactive” and the Activity [3] is reported as “Active”. For the same molecule, the Activity [4] was “Active”, the Activity [5] was “Active” and the Activity [6] was “Active”. For the same molecule, the Activity [7] was “Active”, the Activity [8] was “Active” and the Activity [9] was “Active”. For the same molecule, the IC50 [10] was 10 µM, the Activity [11] was “Active” and the Activity [12] was “Active”. The Activity [13] was “inactive”.
`O=CN1CCN(c2ccc(/C=C3\C(=O)Nc4ccccc43)cc2)CC1` was tested, and the IC50 [1] was 20 µM, the Activity [2] was “inactive” and the Activity [14] was “Active”. The Activity [3] was “Active”, the Activity [6] was “Active” and the Activity [7] was “Active”. The Activity [8] was “Active”, the Activity [9] was “Active” and the IC50 [10] was 10 µM. For the same molecule, the Activity [12] was “Active” and the Activity [13] was “Active”.
